Bioassay records deposited in PubChem BioAssay by several laboratories.
Rows were chosen to be rich in hits. Some 5.4% of all compounds tested hit in one or more screens of this group.
Mdm2 MdmX PPI: human Mdm2/MdmX binding inhibition. AID 485346. 3% of 330,000 active. SaOS-2 split-luciferase Mdm2/MdmX complementation, luminescence. inhibition, % at 8 µM;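 active = inhibition of at least 50% at 8 µM in the primary screen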
Target sequence (O15151 whole entry, looked up): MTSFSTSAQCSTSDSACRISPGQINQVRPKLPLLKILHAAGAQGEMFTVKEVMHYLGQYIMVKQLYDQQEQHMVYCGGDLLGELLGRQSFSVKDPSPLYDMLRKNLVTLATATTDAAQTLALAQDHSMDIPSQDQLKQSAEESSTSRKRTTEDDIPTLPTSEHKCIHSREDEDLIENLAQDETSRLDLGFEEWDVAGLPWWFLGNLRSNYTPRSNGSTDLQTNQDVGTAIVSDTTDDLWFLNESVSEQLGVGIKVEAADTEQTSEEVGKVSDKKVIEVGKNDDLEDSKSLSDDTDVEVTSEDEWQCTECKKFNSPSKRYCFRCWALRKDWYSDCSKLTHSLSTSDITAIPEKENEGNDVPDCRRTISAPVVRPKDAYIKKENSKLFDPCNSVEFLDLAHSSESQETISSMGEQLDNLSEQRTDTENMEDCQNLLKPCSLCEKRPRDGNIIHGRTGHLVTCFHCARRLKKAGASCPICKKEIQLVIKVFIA
Target sequence (Q00987 whole entry, looked up): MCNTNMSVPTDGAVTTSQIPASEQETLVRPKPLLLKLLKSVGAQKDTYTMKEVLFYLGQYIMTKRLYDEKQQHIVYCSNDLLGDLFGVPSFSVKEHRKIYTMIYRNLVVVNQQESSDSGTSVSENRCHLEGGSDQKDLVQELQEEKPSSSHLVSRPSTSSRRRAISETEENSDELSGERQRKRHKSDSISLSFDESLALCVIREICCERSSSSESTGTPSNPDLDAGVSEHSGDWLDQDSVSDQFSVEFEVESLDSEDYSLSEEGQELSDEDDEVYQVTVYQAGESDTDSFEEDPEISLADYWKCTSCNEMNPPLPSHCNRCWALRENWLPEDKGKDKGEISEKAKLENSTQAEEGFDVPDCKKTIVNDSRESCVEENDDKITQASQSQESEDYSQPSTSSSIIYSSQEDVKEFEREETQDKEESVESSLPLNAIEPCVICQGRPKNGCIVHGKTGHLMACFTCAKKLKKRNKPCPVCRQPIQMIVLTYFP
SKKanGAS inh: blocks kanamycin growth of S. pyogenes SKKanGAS strain | BacTiter-Glo, 6 h | inhibition, % at 7.5 µM | 1.3% of 300,000 active | AID 1662;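 active = mean replicate score, as percent of positive control median, at least 50; inconclusive = mean below 50 but one replicate at or above 50; inactive = mean and every replicate below 50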;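 also: strain carries kanamycin resistance gene driven by streptokinase promoter and grows in 40 µg/ml kanamycin; loss of luminescence reflects streptokinase promoter inhibition or plain growth inhibition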
aSyn 5UTR inh: MLPCN primary screen, SNCA 5' untranslated region; alpha-synuclein 5'UTR reporter, inhibitor activity; inhibition, % (tested at 7.5 µM); 0.82% of 300,000 active; AID 1813; in the data active = inhibition above about 60%; inconclusive = no clear call, values can overlap the other calls;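 also: H4 neuroglioblastoma cells stably carrying SNCA 5'UTR luciferase fusion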
CSC inhib: blocks cancer stem cells. cancer stem cell-like cells viability, luminescence. inhibition, % at 7.5 µM. 1.1% of 300,000 active; in the data active = inhibition above about 75%; inconclusive = no clear call, values can overlap the other calls; tested in HMLE shEcad cells
T cruzi inh: blocks replication of Trypanosoma cruzi. 1.4% of 300,000 active. T. cruzi beta-gal in NIH3T3, luminescence, 90 h. inhibition, % (concentration not given with the values);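 active = mean inhibition across valid replicates above about 55%, limit read from the data; inconclusive = mean below that limit but half or more replicates reach it; inactive = mean below it, under half of replicates reach it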;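 also: signal also drops with host cell toxicity which is not excluded here; higher percent means less beta-gal luminescence so fewer parasites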
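System: mouse NIH/3T3 fibroblasts infected with β-gal-expressing T. cruzi Tulahuen C4 / Input: NIH/3T3 cells, 5,000 per well / Buffer or medium: Low-serum DMEM with 2% FBS / Probe or stimulus: 5000 reporter trypomastigotes per well / Schedule: ≥90 h infection period, 3 h prior cell attachment / Measured by: GalScreen luminescence, 60 min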
Mdm2 MdmX conf: confirmation of human Mdm2/MdmX interaction inhibitors; shares compounds with Mdm2 MdmX PPI; Mdm2-MdmX binding, luminescent assay; inhibition, % at 8 µM; 55% of 10,000 active; AID 489028; in the data active = inhibition above about 40%
FLuc counter: inhibits full-length luciferase, flagging false Mdm2/MdmX hits. shares compounds with Mdm2 MdmX PPI. SaOS-2 full-length luciferase counterscreen, luminescence. inhibition, % at 8 µM. 77% of 6,200 active;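 active = mean inhibition at 8 µM reaching about 37%, which flags the compound as non-specific, limit read from the data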;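 also: p53-null SaOS-2 cells with luciferase driven by a doxycycline-inducible promoter; compound on cells about two nights before reading with doxycycline added after day one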
Of the large screens only hits and unclear results are named; the others gave an inactive call (follow-up assays come after a bar, where shown).

Cn1c2ccccc2c(=O)c2ccc(C#CC3(O)CCCCC3)cc21	Mdm2 MdmX PPI 83, SKKanGAS inh 63 | Mdm2 MdmX conf 75 | FLuc counter 146
Cc1ccc(CNC(=O)C2CCN(S(=O)(=O)c3ccc4c(c3)CC(C)N4C(=O)C3CC3)CC2)cc1 (stereo not given)	none
CCOC(=O)c1sc(NC(=S)NC(=O)c2ccccc2Cl)c(C(=O)OCC)c1C	none
COc1ccc(-c2cc(C(F)(F)F)nc(N3CCOCC3)n2)cc1	none
Cc1cc(Nc2cccc(Cl)c2)nc(NCc2ccccc2)n1	Mdm2 MdmX PPI 58.6, CSC inhib 108.2, T cruzi inh 58.3 | Mdm2 MdmX conf inactive | FLuc counter 61.9
N#C/C(=C\Nc1ccc2cn[nH]c2c1)c1nc(-c2ccc(Cl)cc2)cs1	Mdm2 MdmX PPI 50 | Mdm2 MdmX conf inactive
O=C1OCCN1C(=O)[C@H]1[C@H](c2ccc([N+](=O)[O-])cc2)C(c2ccc(F)cc2)=NN1c1ccc(Br)cc1	none (no result: SKKanGAS inh, aSyn 5UTR inh, CSC inhib, T cruzi inh)
CCC(=O)NC(c1ccc(C)cc1)c1cc(Cl)c2cccnc2c1O (stereo not given)	Mdm2 MdmX PPI 79 (no result: SKKanGAS inh, aSyn 5UTR inh, CSC inhib, T cruzi inh) | Mdm2 MdmX conf 55 | FLuc counter inactive
CCCCC1=CC2=CC(=O)C(C)(OC(=O)CC)C(=O)C2=CN1CCN1CCOCC1 (stereo not given)	none
Cc1ccc2sc(NC(=O)CSc3nc(C)cc(C)c3C#N)nc2c1	none (no result: CSC inhib)
CCOc1ccc(CN(C)CC(=O)Nc2ccc([N+](=O)[O-])cc2Cl)cc1	none
CCOC(=O)C1=C(COC(=O)COc2ccc(Br)cc2)NC(=O)NC1C (stereo not given)	none
Cc1ccc(NC(=O)COc2cccc3c2OC(C)(C)C3)c(O)c1	none (no result: SKKanGAS inh, aSyn 5UTR inh, CSC inhib, T cruzi inh)
NC(=O)c1cc2ccncc2c2ccccc12	Mdm2 MdmX PPI 90 | Mdm2 MdmX conf 94 | FLuc counter 51
CC(=O)n1c2ccccc2c2ccccc21	none
CC(C)C(=O)NC(c1cccc([N+](=O)[O-])c1)c1ccc2cccnc2c1O (stereo not given)	Mdm2 MdmX PPI 81, aSyn 5UTR inh 91, CSC inhib 100 | Mdm2 MdmX conf 90 | FLuc counter 52
Cc1ccc(NC(=O)c2nc[nH]c2C(=O)NCCCCCNC(=O)OC(C)(C)C)cc1	none (no result: SKKanGAS inh, aSyn 5UTR inh, T cruzi inh)
N#CC1=C(N)NC(SCc2ccc(Cl)cc2)=C(C#N)C12CCCCC2	none
COc1ccc(N/N=C(/C#N)S(=O)(=O)c2nsc(C)c2C#N)cc1	none
CCN(C[C@H]1N[C@@](Cc2ccccc2)(C(=O)OC)[C@H]2C(=O)N(Cc3ccccc3)C(=O)[C@@H]12)C(=O)Nc1ccc(C)cc1	Mdm2 MdmX PPI 54.2 (no result: SKKanGAS inh, aSyn 5UTR inh, CSC inhib, T cruzi inh) | Mdm2 MdmX conf 51.1 | FLuc counter 73.7
CCOc1ccc(NC(=O)C2CCCN(S(=O)(=O)c3c(C)noc3C)C2)cc1 (stereo not given)	none
CCOC(=O)C1=C(N)n2c(s/c(=C/c3ccccc3)c2=O)=C(C(=O)OCC)C1c1ccccc1 (stereo not given)	Mdm2 MdmX PPI 51.1 | Mdm2 MdmX conf inactive
Cc1ccc(NC(=O)c2cc(-c3ccc(C)c(C)c3O)n[nH]2)cc1C	none
O=C(O)c1cc(NC(=O)c2ccc([N+](=O)[O-])cc2)cc(NC(=O)c2ccc([N+](=O)[O-])cc2)c1	none
CC(OC(=O)/C=C/c1ccc2ccccc2n1)C(=O)NCc1ccccc1 (stereo not given)	Mdm2 MdmX PPI 54 | Mdm2 MdmX conf inactive
COc1cc(/C=N\NC(=O)c2ccc(-c3ccccc3)cc2)ccc1OCC(N)=O	Mdm2 MdmX PPI 50 | Mdm2 MdmX conf inactive
O=C(NC1CCCCC1)c1sc(=S)n2c1[nH]c(=O)c1ccccc12	Mdm2 MdmX PPI 70, SKKanGAS inh 60 | Mdm2 MdmX conf inactive
N#CC1(NC(=O)CN2C(=O)NC3(CCCCCC3)C2=O)CCCCC1	none (no result: SKKanGAS inh, aSyn 5UTR inh, CSC inhib, T cruzi inh)
O=C(C=C=Nc1ccccc1)C(=O)N=C=Cc1ccccc1	CSC inhib inconclusive
COc1cc(/C=C(\C#N)c2nc3ccccc3[nH]2)ccc1OC(=O)c1ccco1	none
CCN(CC)c1ccc2cc(-c3nc4ccccc4n3C)c(=O)oc2c1	none (no result: Mdm2 MdmX PPI)
COc1ccc(CCNCC(O)COc2ccc(OC)cc2C(C)(C)C)cc1 (stereo not given)	none (no result: CSC inhib)
Cc1ccc(S(=O)(=O)c2nnn3c2nc(NC2CCN(Cc4ccccc4)CC2)c2ccccc23)cc1C	Mdm2 MdmX PPI 63.7, T cruzi inh 59.3 | Mdm2 MdmX conf inactive | FLuc counter 51.5
O=C(/C=C/c1ccc(Cl)cc1)c1ccc([N+](=O)[O-])o1	Mdm2 MdmX PPI 98, CSC inhib inconclusive | Mdm2 MdmX conf 100 | FLuc counter inactive
Cc1nnnn1/C(=C\c1ccccc1)C(=O)OCC(=O)Nc1ccc(Cl)cc1F	Mdm2 MdmX PPI 67 | Mdm2 MdmX conf 61 | FLuc counter 61
COc1ccc(C2=NOC(COc3ccc4c(C)cc(=O)oc4c3)C2)c(OC)c1 (stereo not given)	Mdm2 MdmX PPI 56, aSyn 5UTR inh 83 | Mdm2 MdmX conf 56 | FLuc counter 60
CCOC(=O)C1CCCN(C(=O)c2[nH]c3ccc(OC)cc3c2C)C1 (stereo not given)	none
CCCCNC(=O)c1sc2nc(C)cc(COC)c2c1-n1cccc1	none
CCC(=O)NC1=C(Cl)C(=O)C(NC(=O)CC)=C(Cl)C1=O	Mdm2 MdmX PPI 57.9 (no result: SKKanGAS inh, aSyn 5UTR inh, CSC inhib, T cruzi inh) | Mdm2 MdmX conf 43.5 | FLuc counter inactive
Cc1cnc(NC(=O)Cc2cccs2)s1	none (no result: aSyn 5UTR inh, T cruzi inh)
Cc1ccc(-c2nnn(CC(=O)N(CCCO)C(C(=O)NC3CCCC3)c3ccc(F)cc3)n2)o1 (stereo not given)	none
O=C(N/N=C1/CCCc2ccccc21)c1cc([N+](=O)[O-])cc([N+](=O)[O-])c1	Mdm2 MdmX PPI 67 | Mdm2 MdmX conf inactive | FLuc counter 94
Cn1c(C2=C(O)CN(Cc3ccccc3)C2=N)[n+](C)c2ccccc21	none (no result: SKKanGAS inh, aSyn 5UTR inh, T cruzi inh)
Nc1cc(C(=O)OCC(=O)N2CCC(Cc3ccccc3)CC2)ccc1Cl	none (no result: SKKanGAS inh, aSyn 5UTR inh, CSC inhib, T cruzi inh)
O=C(CCl)NC(Cc1ccccc1)c1ccccc1 (stereo not given)	Mdm2 MdmX PPI 74, aSyn 5UTR inh inconclusive | Mdm2 MdmX conf 51 | FLuc counter 44
CCOc1ccc(CNCCCSc2ncccn2)cc1OC	none
COc1ccc([C@H]2CC(=O)C=C(c3cc(OC)ccc3OC)C2)cc1	Mdm2 MdmX PPI 51 (no result: SKKanGAS inh, aSyn 5UTR inh, T cruzi inh) | Mdm2 MdmX conf 51 | FLuc counter 54
COc1ccc(-n2cc(CNC3CCN(C)CC3)c(-c3cccc(F)c3)n2)cc1	Mdm2 MdmX PPI 66 | Mdm2 MdmX conf 57 | FLuc counter 41
COc1cc(C(=O)ON=C2C3CC4CC(C3)CC2C4)cc(OC)c1OC	Mdm2 MdmX PPI 95 | Mdm2 MdmX conf inactive
N/C(=N\OC(=O)c1cccc2ccccc12)c1cccnc1	none
COc1ccccc1/C=C/C(=O)OCC(=O)Nc1ccc(Cl)cn1	Mdm2 MdmX PPI 55.1 | Mdm2 MdmX conf 51.4 | FLuc counter 59.9
COc1ccc(C2CC(c3ccc(C(F)(F)F)cc3)=NN2c2ccc(S(N)(=O)=O)cc2)cc1 (stereo not given)	Mdm2 MdmX PPI 93 (no result: SKKanGAS inh, aSyn 5UTR inh, CSC inhib, T cruzi inh) | Mdm2 MdmX conf inactive
CC(/C=N/NC(=O)c1cc(-c2cccs2)[nH]n1)=C\c1ccccc1	none (no result: CSC inhib)
Clc1cncc(Cl)c1N/N=C/c1ccncc1	Mdm2 MdmX PPI 65.0 | Mdm2 MdmX conf 63.0 | FLuc counter inactive
Cc1noc(C)c1S(=O)(=O)NCc1ccc(CN(C)C)cc1	none (no result: SKKanGAS inh, aSyn 5UTR inh, T cruzi inh)
O=C(Nc1ccc(OC(=O)c2ccccc2)c(-c2nc3ccccc3s2)c1)c1ccccc1	Mdm2 MdmX PPI 68 | Mdm2 MdmX conf inactive
COC(CNC(=O)CCc1c(C)nc2c(c(C)nn2-c2ccc(C)cc2)c1C)OC	none
